The source made the active and inactive calls. The calls are words filed in the database; no cut-off is given here.
Key:
Platelet [1] = assay: Inhibition of 500 uM arachidonate-induced platelet aggregation in human platelet-rich plasma at 10 uM by turbidometric method; assay type: functional
Summary of the method: (§1)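 Citrated human PRP from normal donors (no aspirin for 48 h), centrifuged at 164g to remove red cells, kept at 25 °C. Reagents added as 10 μL per 1 mL PRP. Inhibitor held at 10^-5 M while arachidonate concentration varied. Turbidometric (Born) aggregation at 37 °C over 3 min; % inhibition from a single blood sample, representative of several determinations.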

Platelet [2] = assay: Inhibition of 400 uM arachidonate-induced platelet aggregation in human platelet-rich plasma at 10 uM by turbidometric method; assay type: functional; summary of the method: as §1
Platelet [3] = assay: Inhibition of 300 uM arachidonate-induced platelet aggregation in human platelet-rich plasma at 10 uM by turbidometric method; assay type: functional; summary of the method: as §1
[4] = biological target: T1, Cyclooxygenase (Bos taurus) (UniProt O62664+O62698); assay: Inhibition of cyclooxygenase activity in bovine seminal vesicles assessed as arachodonic acid dependent formation of adenochrome from L-epinephrine at 500 uM; assay type: protein assay
Summary of the method: (§2)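 Prostaglandin synthetase from a crude freeze-dried beef seminal vesicle powder, 6.7 mg/mL per assay, solubilized with 0.05% Triton X-100. Activity measured as arachidonic acid dependent adrenochrome formation from L-epinephrine (Takeguchi–Sih method, minor modification). Highest test concentration 5×10^-4 M; indomethacin 2×10^-5 M as reference.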

Platelet [5] = assay: Inhibition of ADP-induced primary platelet aggregation in aspirin-treated human platelet-rich plasma at 100 uM after 2 mins by turbidometric method; assay type: functional
Summary of the method: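 PRP from donors free of aspirin for 48 h, centrifuged at 164g and held at 25 °C, then incubated 15 min with aspirin (1 mg/mL). Test agent (100 μM) added 2 min before 10 μM ADP. Primary aggregation compared with aspirin alone, read turbidometrically (Born) at 37 °C over 3 min.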

[6] = biological target: T1, Cyclooxygenase (Bos taurus); assay: Inhibition of cyclooxygenase activity in bovine seminal vesicles assessed as arachodonic acid dependent formation of adenochrome from L-epinephrine at concentration of one order of magnitude greater than that necessary for 100% inhibition of platelet aggregation; summary of the method: as §2
[7] = biological target: T1, Cyclooxygenase (Bos taurus); assay: Inhibition of cyclooxygenase activity in bovine seminal vesicles assessed as arachodonic acid dependent formation of adenochrome from L-epinephrine at 100 uM; assay type: protein assay; summary of the method: as §2

Row | SMILES | inhibition (INH) (Platelet [1]) | inhibition (INH) (Platelet [2]) | inhibition (INH) (Platelet [3]) | inhibition [4] | inhibition (Platelet [5]) | inhibition [6] | inhibition [7]
1 | CCCCCCCCN[C@H]1CCC[C@H]1CCCCCCC(=O)O (relative stereo) | 0% | 11% | 50% | 30% | – | – | –
2 | CCCCCCCN[C@H]1CCC[C@H]1CCCCCCC(=O)O (relative stereo) | 0% | 11% | 43% | inactive | inactive | – | –
3 | CCCCCCCCN[C@H]1CCC[C@@H]1CCCCCCC(=O)O (relative stereo) | 0% | 7% | 71% | 30% | – | – | –
4 | CCCCCCCN[C@H]1CCC[C@@H]1CCCCCCC(=O)O (relative stereo) | 19% | 66% | 100% | inactive | inactive | < 10% | –
5 | CCCCCNCC[C@@H]1CCC[C@@H]1CCCCCCC(=O)O | 0% | 16% | 91% | – | inactive | – | inactive
6 | CCCCCCN[C@H]1CCC[C@@H]1CCCCCCC(=O)O (relative stereo) | 0% | 0% | 14% | inactive | – | – | –
7 | O=C(O)CCCCCC[C@H]1CCC[C@@H]1NCc1ccccc1 (relative stereo) | 0% | 0% | 0% | inactive | inactive | – | –
8 | O=C(O)CCCCCC[C@@H]1CCC[C@@H]1NCc1ccccc1 (relative stereo) | – | – | – | – | inactive | – | –

Reference: ChEMBL document CHEMBL3228015, “Azaprostanoic acid derivatives. Inhibitors of arachidonic acid induced platelet aggregation” (1979)
